Laboratory results from ChEMBL document CHEMBL2346554, “Extreme multidrug resistant HIV-1 protease with 20 mutations is resistant to novel protease inhibitors with P1'-pyrrolidinone or P2-tris-tetrahydrofuran” (J Med Chem, 2013).
Calls of active or inactive are those of the source. No cut-off for these calls is given here.

Columns and labels:
[1] = system: Human immunodeficiency virus type 1 protease (Human immunodeficiency virus 1), Q72874 [Q7K,L10F,I13V,I15V,D30V,V32I,L33F,E35D,M36I,S37N,I47V,I54L,Q58E,I62V,L63P,A71V,I84V,N88D,L89T,L90M]; assay: Inhibition of transferrin receptor-fused HIV1 protease Q7K, L10F, I13V, I15V, D30V, V32I, L33F, E35D, M36I, S37N, I47V, I54L, Q58E, I62V, L63P, A71V, I84V, N88D, L89T, L90M mutant autoprocessing expressed in Escherichia coli up to 100 uM by SDS-PAGE analysis
Summary of the method: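 TFR-fused PR20 precursor was expressed in E. coli cultures grown with increasing inhibitor in the medium, up to 100 μM. The protein was partially purified, and autoprocessing was assessed by SDS-PAGE against wild-type TFR-PR with inhibitor.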

[2] = system: Human immunodeficiency virus type 1 protease (Human immunodeficiency virus 1), Q72874 [Q7K,L10F,I13V,I15V,D30V,V32I,L33F,E35D,M36I,S37N,I47V,I54L,Q58E,I62V,L63P,A71V,I84V,N88D,L89T,L90M]; assay: Binding affinity to HIV1 protease Q7K, L10F, I13V, I15V, D30V, V32I, L33F, E35D, M36I, S37N, I47V, I54L, Q58E, I62V, L63P, A71V, I84V, N88D, L89T, L90M mutant expressed in Escherichia coli BL21 (DE3) assessed as dissociation constant by isothermal titration calorimetric analysis
Summary of the method: (§1)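 PR20 (1.8−2.15 mg/mL in 12 mM HCl) was folded by adding 5 mM sodium acetate pH 6, then 100 mM sodium acetate pH 5, and centrifuged. It was titrated in the ITC cell with inhibitor at ~10-fold the PR20 concentration, in matching buffer. Inhibitor concentration was estimated from the fitted N at known PR20, assuming 1:1 binding. KL = 1/KA.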

[3] = system: Human immunodeficiency virus type 1 protease (Human immunodeficiency virus 1), Q72874 [Q7K,L10F,I13V,I15V,D30V,V32I,L33F,E35D,M36I,S37N,I47V,I54L,Q58E,I62V,L63P,A71V,I84V,N88D,L89T,L90M]; assay: Binding affinity to HIV1 protease Q7K, L10F, I13V, I15V, D30V, V32I, L33F, E35D, M36I, S37N, I47V, I54L, Q58E, I62V, L63P, A71V, I84V, N88D, L89T, L90M mutant expressed in Escherichia coli BL21 (DE3) assessed as association constant by isothermal titration calorimetric analysis; summary of the method: as §1
[4] = system: Human immunodeficiency virus type 1 protease (Human immunodeficiency virus 1), Q72874 [Q7K,L10F,I13V,I15V,D30V,V32I,L33F,E35D,M36I,S37N,I47V,I54L,Q58E,I62V,L63P,A71V,I84V,N88D,L89T,L90M]; assay: Inhibition of transferrin receptor-fused HIV1 protease Q7K, L10F, I13V, I15V, D30V, V32I, L33F, E35D, M36I, S37N, I47V, I54L, Q58E, I62V, L63P, A71V, I84V, N88D, L89T, L90M mutant autoprocessing expressed in Escherichia coli at 100 to 150 uM by SDS-PAGE analysis
[5] = molecular target: Protease (Human immunodeficiency virus 1) (UniProt Q9YQ12); details: 0.5 to 8 uM
[6] = molecular target: Protease (Human immunodeficiency virus 1) (UniProt Q9YQ12); assay: Inhibition of HIV1 protease dimerization transfected in COS7 cells relative to darunavir; assay type: cell-based; details: COS-7
[7] = system: Human immunodeficiency virus type 1 protease (Human immunodeficiency virus 1), Q72874 [Q7K,L10F,I13V,I15V,D30V,V32I,L33F,E35D,M36I,S37N,I47V,I54L,Q58E,I62V,L63P,A71V,I84V,N88D,L89T,L90M]; assay: Ratio of amprenavir dissociation constant K to compound dissociation constant K for HIV1 protease Q7K, L10F, I13V, I15V, D30V, V32I, L33F, E35D, M36I, S37N, I47V, I54L, Q58E, I62V, L63P, A71V, I84V, N88D, L89T, L90M mutant

Structure (SMILES)	inhibition [1]	K [2]	K [3]	inhibition [4]	inhibition [5]	fold change (FC) [6]	Ratio [7]
COc1ccc(S(=O)(=O)N(C[C@H]2CCC(=O)N2)C[C@@H](O)[C@H](Cc2ccccc2)NC(=O)O[C@@H]2C[C@@H]3CCO[C@@H]3C2)cc1	inactive	960 nM	1.04 ×10⁶ /M	–	–	–	–
CC(C)CN(C[C@@H](O)[C@H](Cc1ccccc1)NC(=O)O[C@H]1CO[C@H]2OCC[C@H]21)S(=O)(=O)c1ccc(N)cc1	–	41 nM	24.5 ×10⁶ /M	inactive	Active	–	–
COc1ccc(S(=O)(=O)N(CC(C)C)C[C@@H](O)[C@H](Cc2ccccc2)NC(=O)O[C@H]2CO[C@H]3O[C@@H]4OCC[C@@H]4[C@H]32)cc1	inactive	39.5 nM	25.3 ×10⁶ /M	–	–	10	4.5
CC(C)CN(C[C@@H](O)[C@H](Cc1ccccc1)NC(=O)O[C@H]1CCOC1)S(=O)(=O)c1ccc(N)cc1	–	178 nM	5.61 ×10⁶ /M	inactive	–	–	–
